Data set [1] concerns the target Kappa-type opioid receptor (Homo sapiens, UniProt P41145). The data set is described as follows: Inhibition of KOR (unknown origin).
Data set [2] concerns the target Delta-type opioid receptor (Homo sapiens, UniProt P41143). The data set can be described thus: Inhibition of DOR (unknown origin).
In a further data set the target is CYP2D6 (Homo sapiens, UniProt P10635). The data set is described as follows: Inhibition of recombinant human CYP2D6 at 1 uM by fluorescence probe substrate-based flurometric analysis. Type of data set: ADME.
Data set [3] deals with 5-hydroxytryptamine receptor 1A (Homo sapiens) (UniProt P08908). The data set can be described thus: Displacement of [3H]8-OH-DPAT from human 5HT1A receptor at 1 uM incubated for 2 hrs scintillation counting method relative to control. In outline: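 Human 5-HT1A-enriched membranes (10 μg), 2 nM [3H]-8-OH-DPAT, 50 mM Tris-HCl/5 mM MgCl2 pH 7.4, 0.1% DMSO final, 2 h at 37 °C; 10 μM 5-HT for nonspecific binding. Compound at 1 μM; radioligand displacement read after GF/C filtration.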
5-hydroxytryptamine receptor 1A (Homo sapiens), sequence (P08908 whole entry): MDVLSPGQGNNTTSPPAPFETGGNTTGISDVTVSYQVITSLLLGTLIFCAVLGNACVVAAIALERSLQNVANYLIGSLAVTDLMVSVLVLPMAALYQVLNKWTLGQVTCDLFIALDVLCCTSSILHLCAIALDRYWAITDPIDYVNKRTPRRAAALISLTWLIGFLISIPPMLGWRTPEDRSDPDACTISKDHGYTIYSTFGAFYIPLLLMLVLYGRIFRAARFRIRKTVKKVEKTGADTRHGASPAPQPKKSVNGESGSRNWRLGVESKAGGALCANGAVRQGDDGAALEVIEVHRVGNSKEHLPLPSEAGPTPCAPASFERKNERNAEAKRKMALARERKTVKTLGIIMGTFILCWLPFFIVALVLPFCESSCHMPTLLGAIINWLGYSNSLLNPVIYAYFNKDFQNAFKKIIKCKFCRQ

In data set [4] the target is Sigma non-opioid intracellular receptor 1 (Cavia porcellus, UniProt Q60492). Type of data set: cell membranes.
In data set [5] the target is Alpha-1A adrenergic receptor (Homo sapiens) (UniProt P35348). The data set is described as follows: Displacement of [3H]prazosin from human adrenergic alpha1A receptor at 1 uM after 90 mins by scintillation counting method relative to control. In outline:
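α1A adrenoceptor-enriched human membranes (10 µg), 0.2 nM [3H]prazosin in 50 mM HEPES, 5 mM MgCl2, 1 mM CaCl2, 0.2% BSA, pH 7.4; 90 min at 25 °C; 1 µM prazosin for nonspecific binding. Compound tested at 1 µM; bound ligand collected by filtration.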

In data set [6] the target is Sodium-dependent noradrenaline transporter (Homo sapiens) (UniProt P23975). The data set is described as follows: Displacement of [3H]nisoxetine from recombinant human norepinephrine transporter at 1 uM after 60 mins by scintillation counting method relative to control. The procedure, abridged:
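Human NET-enriched membranes (1 μg), 5 nM [3H]nisoxetine in 50 mM Tris-HCl, 120 mM NaCl, 5 mM KCl, pH 7.4, 1% DMSO final; 60 min at 4 °C; 10 μM desipramine for nonspecific binding. Single 1 μM compound; filtration, displacement of radioligand.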

Data set [7] in a line: Drug metabolism in rat liver microsomes at 1 uM incubated for 1 hr in presence of NADPH by UPLC-MS analysis. As to conditions: read-out: Drug metabolism. Format: ADME, Microsome. The procedure, abridged: (§1)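 Liver microsomes, compound 1 µM, 37 °C for 1 h in 50 mM Na/K phosphate pH 7.4, 3 mM MgCl2, NADPH-regenerating system, CYP 0.3 nmol/mL. Aliquots at 0, 10, 20, 40, 60 min quenched with cold acetonitrile, supernatants by UPLC-MS/MS; % parent remaining at end reported. Terfenadine as positive control.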

Data set [8] in a line: Drug metabolism in human liver microsomes at 1 uM incubated for 1 hr in presence of NADPH by UPLC-MS analysis. Format: ADME, Microsome. As to conditions: read-out: Drug metabolism. The procedure, abridged:
as §1

The target of data set [9] is 5-hydroxytryptamine receptor 2B (Homo sapiens) (UniProt P41595). The data set is described as follows: Displacement of [3H]-LSD from recombinant human 5HT2B receptor at 1 uM after 30 mins by scintillation counting method relative to control. In outline:
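Human 5-HT2B-enriched membranes (5 µg), 1 nM [3H]LSD in 50 mM Tris-HCl, 4 mM CaCl2, 1% ascorbic acid, pH 7.4, 0.1% DMSO; 30 min, 37 °C; 50 µM 5-HT for nonspecific binding. Single 1 µM compound concentration; displacement after filtration.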

The target of data set [10] is Sodium-dependent serotonin transporter (Homo sapiens) (UniProt P31645). The data set is described as follows: Displacement of [3H]imipramine from human serotonin transporter at 1 uM after 30 mins by scintillation counting method relative to control. The procedure, abridged: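 Human SERT-enriched membranes (3.5 μg) incubated 30 min at 27 °C with 3 nM [3H]imipramine in Tris-HCl/120 mM NaCl/5 mM KCl pH 7.4, 0.1% DMSO; 200 μM imipramine for nonspecific binding. Compound at 1 μM; displacement after filtration.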
Sodium-dependent serotonin transporter (Homo sapiens), sequence (P31645 whole entry, looked up): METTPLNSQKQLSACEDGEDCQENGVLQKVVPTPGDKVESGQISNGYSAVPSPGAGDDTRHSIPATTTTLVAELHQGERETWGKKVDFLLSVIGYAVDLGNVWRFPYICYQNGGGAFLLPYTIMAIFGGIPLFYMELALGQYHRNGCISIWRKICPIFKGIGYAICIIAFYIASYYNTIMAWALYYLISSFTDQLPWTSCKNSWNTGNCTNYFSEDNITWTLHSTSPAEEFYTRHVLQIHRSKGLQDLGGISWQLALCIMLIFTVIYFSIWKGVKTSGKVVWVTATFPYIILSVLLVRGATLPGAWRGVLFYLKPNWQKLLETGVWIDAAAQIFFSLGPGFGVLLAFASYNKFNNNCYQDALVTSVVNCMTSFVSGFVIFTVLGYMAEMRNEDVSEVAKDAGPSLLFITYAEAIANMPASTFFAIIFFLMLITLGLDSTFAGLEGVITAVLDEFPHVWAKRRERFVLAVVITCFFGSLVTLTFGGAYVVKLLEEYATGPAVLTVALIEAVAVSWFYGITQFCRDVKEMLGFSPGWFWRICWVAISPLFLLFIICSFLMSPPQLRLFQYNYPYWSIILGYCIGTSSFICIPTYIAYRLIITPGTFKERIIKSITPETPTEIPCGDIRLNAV

In data set [11] the test system is HepG2. The data set can be described thus: Cytotoxicity against human HepG2 assessed as reduction in cell viability at 1 to 100 uM after 20 hrs by neutral red uptake assay. Format: cell-based. The conditions noted are these: hepg2, 20 h. The procedure, abridged:
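HepG2 seeded 3 x 10^4/well, 24 h, then 20 h serum-free exposure at 1, 10 or 100 µM. Neutral red 50 µg/mL for 3 h, washed, dye extracted with 50% ethanol/1% acetic acid, OD 550 nm. IC50 assigned as lowest concentration reaching ≥50% cytotoxicity against untreated cells; n = 4 (duplicate, two assays).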

Data set [12] in a line: Drug metabolism in mouse liver microsomes at 1 uM incubated for 1 hr in presence of NADPH by UPLC-MS analysis. Type of data set: ADME, Microsome. As to conditions: read-out: Drug metabolism. In outline:
as §1

Data set [13] deals with T1, Mu-type opioid receptor (Homo sapiens, UniProt P35372). The data set can be described thus: Displacement of [3H]DAMGO from human MOR expressed in CHO-K1 cells membranes after 60 mins by micro beta scintillation counting method. Type of data set: cell membranes. In outline: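 Human MOR in CHO-K1 membranes (20 µg) with 1 nM [3H]DAMGO in 50 mM Tris-HCl, 5 mM MgCl2, pH 7.4, 27 °C for 60 min. Test compound at five concentrations; 10 µM naloxone defines nonspecific binding. Filtered, washed thrice with ice-cold 10 mM Tris-HCl, counted by liquid scintillation.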
T1 sequence (P35372 whole entry): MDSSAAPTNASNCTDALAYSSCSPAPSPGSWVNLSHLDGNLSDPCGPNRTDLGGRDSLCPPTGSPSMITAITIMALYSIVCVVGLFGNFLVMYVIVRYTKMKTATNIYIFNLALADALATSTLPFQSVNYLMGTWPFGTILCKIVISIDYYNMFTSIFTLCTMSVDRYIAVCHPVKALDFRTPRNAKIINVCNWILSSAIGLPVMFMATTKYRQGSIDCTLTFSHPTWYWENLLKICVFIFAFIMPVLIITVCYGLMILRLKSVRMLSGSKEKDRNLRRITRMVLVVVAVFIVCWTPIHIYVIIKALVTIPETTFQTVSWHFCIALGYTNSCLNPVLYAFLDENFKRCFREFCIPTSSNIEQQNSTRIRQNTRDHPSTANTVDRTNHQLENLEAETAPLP

Data set [14] has as its target Histamine H1 receptor (Homo sapiens) (UniProt P35367). The data set can be described thus: Displacement of [3H]pyrilamine from human recombinant histamine H1 receptor at 1 uM after 90 mins by scintillation counting method relative to control. The procedure, abridged:
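Human H1 receptor-enriched membranes (25 μg) with 2.4 nM [3H]pyrilamine in Na+/K+ phosphate buffer pH 7.4, 0.1% DMSO, 90 min, 25 °C; 10 μM triprolidine for nonspecific binding. Single 1 μM test concentration; filtration-based readout of displacement.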

In data set [15] the target is T2, Sigma intracellular receptor 2 (Rattus norvegicus, UniProt Q5U3Y7).
T2 sequence (Q5U3Y7 whole entry): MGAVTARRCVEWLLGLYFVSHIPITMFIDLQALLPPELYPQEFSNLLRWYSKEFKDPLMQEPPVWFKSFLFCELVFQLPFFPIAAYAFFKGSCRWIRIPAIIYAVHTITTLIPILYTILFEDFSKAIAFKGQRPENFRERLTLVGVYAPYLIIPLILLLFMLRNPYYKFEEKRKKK
The data set is described as follows: Displacement of [3H]-di-o-tolylguanidine from sigma2 receptor in rat liver membranes incubated for 120 mins by scintillation counting method. Type of data set: cell membranes.

Data set [16] in a line: Displacement of [3H] ifenprodil from GluN2B/GluN1a (unknown origin) expressed in mouse L(tk-) cell membranes incubated for 120 mins by scintillation counting method. Details: species or system Homo sapiens. In outline:
(§2)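 Membranes from mouse L(tk-) cells co-transfected with dexamethasone-inducible GluN1a/GluN2B (1:5), induced 24 h with 4 μM dexamethasone plus 4 μM ketamine.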

Data set [17] has as its target T1, Mu-type opioid receptor. The data set is described as follows: Agonist activity at MOR (unknown origin) by cAMP assay. Type of data set: functional.
Data set [18] concerns HepG2. The data set is described as follows: Cytotoxicity against human HepG2 assessed as reduction in cell viability at 1 to 100 uM after 20 hrs by MTT assay. As to conditions: hepg2, 20 h. Format: cell-based. In outline: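 HepG2 cells, 3 x 10^4/well, grown 24 h in MEM/10% FBS, then exposed 20 h in serum-free medium to compound at 1, 10, 100 µM (from DMSO solutions). MTT 0.5 mg/mL for 4 h, formazan dissolved in DMSO, OD 550 nm. IC50 taken as lowest concentration giving ≥50% cytotoxicity versus untreated cells; duplicates in two assays (n = 4).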

Data set [19] is described as follows: Stability of compound in phosphate buffer at pH 7.4 after 24 hrs by HPLC analysis. Format: physicochemical. The conditions noted are these: pH 7.4, 24 h. The procedure, abridged: (§3)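 Compound (25 μL of 10 mM DMSO stock) added to 1 mL aqueous buffered solution, pH 2 or pH 7.4, stirred 24 h at room temperature, analyzed by HPLC-MS; deemed stable if peak area remained 95–105%.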

A short description of data set [20]: Stability of compound in aqueous HCl solution at pH 2 after 24 hrs by HPLC analysis. Type of data set: physicochemical. As to conditions: buffer, pH 2, 24 h. In outline:
as §3

For data set [21], the target named is Voltage-gated inwardly rectifying potassium channel KCNH2 (Homo sapiens, UniProt Q12809). The data set can be described thus: Inhibition of human ERG expressed in CHO cells at -80 mV holding potential by automated patch clamp electrophysiology assay. Format: cell-based.
Voltage-gated inwardly rectifying potassium channel KCNH2, sequence (Q12809 whole entry): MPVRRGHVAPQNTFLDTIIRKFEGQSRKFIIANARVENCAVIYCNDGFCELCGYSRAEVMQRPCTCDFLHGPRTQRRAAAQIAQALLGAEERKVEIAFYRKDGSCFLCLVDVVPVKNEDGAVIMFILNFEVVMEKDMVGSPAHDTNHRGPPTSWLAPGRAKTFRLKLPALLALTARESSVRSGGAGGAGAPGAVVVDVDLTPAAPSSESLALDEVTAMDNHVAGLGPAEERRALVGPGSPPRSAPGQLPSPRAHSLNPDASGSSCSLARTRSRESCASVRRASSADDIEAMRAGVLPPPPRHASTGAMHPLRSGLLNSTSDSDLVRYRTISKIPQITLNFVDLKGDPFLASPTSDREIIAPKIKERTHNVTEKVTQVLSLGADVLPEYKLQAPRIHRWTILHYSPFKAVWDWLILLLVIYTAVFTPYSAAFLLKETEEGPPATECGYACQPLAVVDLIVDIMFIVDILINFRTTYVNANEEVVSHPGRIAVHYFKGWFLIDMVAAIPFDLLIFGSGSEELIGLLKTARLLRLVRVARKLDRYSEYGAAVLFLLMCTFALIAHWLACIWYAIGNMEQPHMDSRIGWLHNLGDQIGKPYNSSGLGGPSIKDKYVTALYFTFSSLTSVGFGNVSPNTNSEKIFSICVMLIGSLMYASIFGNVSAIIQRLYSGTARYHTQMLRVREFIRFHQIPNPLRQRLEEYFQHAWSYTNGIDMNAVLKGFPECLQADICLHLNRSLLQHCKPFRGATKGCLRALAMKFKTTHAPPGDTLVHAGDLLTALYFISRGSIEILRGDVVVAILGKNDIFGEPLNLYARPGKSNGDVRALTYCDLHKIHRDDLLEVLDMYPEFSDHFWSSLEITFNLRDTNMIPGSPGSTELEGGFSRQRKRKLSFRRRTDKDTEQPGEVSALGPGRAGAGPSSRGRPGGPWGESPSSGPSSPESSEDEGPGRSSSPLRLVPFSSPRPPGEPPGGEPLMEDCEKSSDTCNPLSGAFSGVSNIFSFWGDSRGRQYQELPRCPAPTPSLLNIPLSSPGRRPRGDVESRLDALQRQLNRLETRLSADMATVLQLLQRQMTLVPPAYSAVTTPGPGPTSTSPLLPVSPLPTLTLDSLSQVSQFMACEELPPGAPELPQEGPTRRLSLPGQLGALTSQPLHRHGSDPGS
For data set [22], the target named is Sodium-dependent dopamine transporter (Homo sapiens) (UniProt Q01959). The data set can be described thus: Displacement of [3H]GBR12935 from human DAT at 1 uM after 120 mins by scintillation counting method relative to control. In outline:
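DAT-enriched human membranes (5 µg), 2 nM [3H]GBR12935 in 50 mM Tris-HCl/100 mM NaCl pH 7.4, 0.1% DMSO, 120 min at 4 °C; 10 µM GBR12909 for nonspecific binding. Compound at 1 µM; displacement measured after filtration.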

The species named for data set [23] is Sus scrofa. The conditions noted are these: at 1 µM.
Data set [24] deals with Sigma non-opioid intracellular receptor 1 (Cavia porcellus) (UniProt Q60492). The data set is described as follows: Displacement of [3H]-(+)-pentazocine from sigma1 receptor in guinea pig brain cortex membranes at 10^-10 to 10^-5 mol/L incubated for 120 mins by scintillation counting method relative to control. Format: cell membranes.
The target of data set [25] is Sigma intracellular receptor 2 (Rattus norvegicus) (UniProt Q5U3Y7). The data set is described as follows: Displacement of [3H]-di-o-tolylguanidine from sigma2 receptor in rat liver membranes at 10^-10 to 10^-5 mol/L incubated for 120 mins by scintillation counting method relative to control. Format: cell membranes.
The species named for a further data set is Homo sapiens. The data set is described as follows: Displacement of [3H] ifenprodil from GluN2B/GluN1a (unknown origin) expressed in mouse L(tk-) cell membranes at 10^-10 to 10^-5 mol/L incubated for 120 mins by scintillation counting method relative to control. In outline:
as §2

Data set [26] is filed under the species Sus scrofa. The data set is described as follows: Displacement of [3H]-(+)-MK-801 from NMDA PCP binding site in pig brain cortex membrane at 10 uM incubated for 180 mins by scintillation counting method relative to control. Format: cell membranes.
The next data set concerns Mus musculus. The data set can be described thus: Antiallodynic activity in CD-1 mouse model of capsaicin-induced mechanical allodynia assessed as increase in paw withdrawal threshold at 32 mg/kg, sc administered 30 mins before capsaicin addition and measured after 15 mins by von-Frey test. Format: functional, organism-based. In outline: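 Female CD-1 mice given compound or HPMC vehicle sc 30 min before intraplantar capsaicin (1 µg in 20 µL, 1% DMSO). 15 min later, electronic von Frey punctate stimulus (0.5 g) at least 5 mm from injection site; paw withdrawal latency, three trials 30 s apart, 50 s cutoff. % antiallodynic effect = [(LTD−LTS)/(CT−LTS)]×100; 6-8 mice per group, ANOVA with Bonferroni.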

The source made the active and inactive calls.

Histamine H1 receptor (Homo sapiens), sequence (P35367 whole entry): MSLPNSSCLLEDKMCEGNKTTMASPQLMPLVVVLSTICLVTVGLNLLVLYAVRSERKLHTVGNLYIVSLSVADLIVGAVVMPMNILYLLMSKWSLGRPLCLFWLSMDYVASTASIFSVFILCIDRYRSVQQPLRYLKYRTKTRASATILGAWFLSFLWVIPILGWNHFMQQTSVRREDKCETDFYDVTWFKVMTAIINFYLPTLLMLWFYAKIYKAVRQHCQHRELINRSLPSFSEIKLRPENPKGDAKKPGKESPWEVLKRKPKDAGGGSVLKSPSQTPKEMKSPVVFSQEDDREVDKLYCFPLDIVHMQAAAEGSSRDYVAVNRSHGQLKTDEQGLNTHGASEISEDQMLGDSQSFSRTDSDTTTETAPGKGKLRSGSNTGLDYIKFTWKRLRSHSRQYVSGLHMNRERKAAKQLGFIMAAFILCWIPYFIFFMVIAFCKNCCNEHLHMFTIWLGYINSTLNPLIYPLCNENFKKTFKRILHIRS
Sodium-dependent noradrenaline transporter (Homo sapiens), sequence (P23975 whole entry): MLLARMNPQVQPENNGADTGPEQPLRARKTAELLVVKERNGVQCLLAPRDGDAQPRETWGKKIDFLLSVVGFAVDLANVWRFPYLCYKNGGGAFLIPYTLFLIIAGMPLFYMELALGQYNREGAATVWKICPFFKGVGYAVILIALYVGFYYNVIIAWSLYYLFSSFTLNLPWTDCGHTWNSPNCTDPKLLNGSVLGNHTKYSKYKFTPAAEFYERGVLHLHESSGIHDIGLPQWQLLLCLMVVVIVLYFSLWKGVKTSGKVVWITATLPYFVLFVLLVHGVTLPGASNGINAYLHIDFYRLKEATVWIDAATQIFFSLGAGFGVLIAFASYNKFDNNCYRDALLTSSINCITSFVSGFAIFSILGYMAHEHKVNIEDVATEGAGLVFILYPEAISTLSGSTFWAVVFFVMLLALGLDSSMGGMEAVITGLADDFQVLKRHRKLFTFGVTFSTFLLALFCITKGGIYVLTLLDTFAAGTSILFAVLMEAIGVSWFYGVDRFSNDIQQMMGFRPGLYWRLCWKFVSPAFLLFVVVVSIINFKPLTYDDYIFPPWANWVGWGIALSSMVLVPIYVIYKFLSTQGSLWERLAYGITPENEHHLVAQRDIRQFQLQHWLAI
Delta-type opioid receptor, sequence (P41143 whole entry): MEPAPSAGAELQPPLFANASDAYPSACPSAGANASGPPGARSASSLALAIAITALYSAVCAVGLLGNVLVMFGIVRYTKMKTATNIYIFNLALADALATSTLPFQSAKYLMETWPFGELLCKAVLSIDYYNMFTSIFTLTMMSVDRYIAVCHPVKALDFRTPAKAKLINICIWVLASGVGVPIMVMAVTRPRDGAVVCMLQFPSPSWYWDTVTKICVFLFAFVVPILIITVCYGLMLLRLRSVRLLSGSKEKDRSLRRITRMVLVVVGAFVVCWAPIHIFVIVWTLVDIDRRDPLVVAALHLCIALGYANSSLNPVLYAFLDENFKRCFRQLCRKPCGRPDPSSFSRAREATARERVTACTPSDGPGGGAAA
Kappa-type opioid receptor, sequence (P41145 whole entry): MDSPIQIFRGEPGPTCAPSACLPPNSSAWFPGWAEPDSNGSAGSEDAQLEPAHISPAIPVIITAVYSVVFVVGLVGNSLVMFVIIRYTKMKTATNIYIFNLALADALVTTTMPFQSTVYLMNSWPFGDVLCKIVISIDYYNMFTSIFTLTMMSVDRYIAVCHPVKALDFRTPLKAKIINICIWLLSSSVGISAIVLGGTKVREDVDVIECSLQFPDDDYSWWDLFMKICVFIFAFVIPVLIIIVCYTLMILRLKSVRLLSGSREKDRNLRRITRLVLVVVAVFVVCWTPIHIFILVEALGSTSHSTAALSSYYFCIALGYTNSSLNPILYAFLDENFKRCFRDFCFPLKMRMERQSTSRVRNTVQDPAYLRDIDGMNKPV
5-hydroxytryptamine receptor 2B (Homo sapiens), sequence (P41595 whole entry): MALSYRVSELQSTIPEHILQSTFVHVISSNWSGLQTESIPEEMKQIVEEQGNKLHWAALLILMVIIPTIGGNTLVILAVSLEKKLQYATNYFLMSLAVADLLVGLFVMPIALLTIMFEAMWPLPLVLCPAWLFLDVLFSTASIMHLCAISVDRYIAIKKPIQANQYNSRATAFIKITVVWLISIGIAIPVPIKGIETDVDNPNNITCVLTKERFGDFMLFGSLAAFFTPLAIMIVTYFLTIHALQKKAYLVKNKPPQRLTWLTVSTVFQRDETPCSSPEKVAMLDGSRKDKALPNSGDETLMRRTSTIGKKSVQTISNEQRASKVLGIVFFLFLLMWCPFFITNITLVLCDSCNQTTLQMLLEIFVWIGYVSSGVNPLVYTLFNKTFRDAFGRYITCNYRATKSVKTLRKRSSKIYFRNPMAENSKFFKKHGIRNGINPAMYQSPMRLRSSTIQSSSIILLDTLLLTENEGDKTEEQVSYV

In the case of `FC(CCN1CCc2ccccc2CC1)Cc1ccccc1` (stereo unspecified), the inhibition constant (Ki) was above 1000 nM in [1]; above 1000 nM in data set [2]; 8 nM in data set [4]; 406 nM on Mu-type opioid receptor [13]; 48 nM in data set [15]; 30 nM in data set [16]. For the same molecule, on CYP2D6, the inhibition at 1 µM came out at 85%. The inhibition is 72% in data set [3]; below 50% in data set [5]; below 50% in data set [6]; below 50% in data set [9]; below 50% in data set [10]; below 50% in data set [14]. Besides, the inhibition was below 50% in [22] and 0% in the data set filed under Sus scrofa [23]. The metabolised at 1 h, 1 µM in data set [7], in [8] and in data set [12] was 100% each time. Further, the Activity entry with HepG2 [11] and with HepG2 [18] was “Toxic” each time. The molecule also registered an EC50 at Mu-type opioid receptor [17] above 10000 nM. The Stability result in data set [19] and in [20] was “Stable” each time. The molecule further displayed a half-inhibitory concentration (IC50) in [21] of 1180 nM.

Consider `COc1ccc2c(c1)CCN1CC2OC1C(F)CCc1ccccc1` (stereo unspecified), for which the inhibition in data set [24] was determined as 0%; in data set [25] it was 0%; in the data set listed under Homo sapiens, 8%; in the data set listed under Sus scrofa [23] it was 0%.

As to `COc1ccc2c(c1)CCN(CCCCc1ccccc1)CC2O` (stereo unspecified), the inhibition in the data set filed under Sus scrofa [26] came out at 22%. Besides, the inhibition constant (Ki) in [16] is 706 nM.

As to `CN1CCN(CCc2ccc(Cl)c(Cl)c2)CC1`, the outcome in the data set with Mus musculus was Active.

The values are drawn from ChEMBL document CHEMBL4393719, “Tetrahydro-3-benzazepines with fluorinated side chains as NMDA and σ1 receptor antagonists: Synthesis, receptor affinity, selectivity and antiallodynic activity” (Eur J Med Chem, 2019).
